Compound activity: PubChem BioAssay, Broad Institute
ERAP1 HTS inh: ERAP1 (human) enzyme inhibition; inhibition, % at 10.7 µM; 0.15% of 340,000 active; AID 652197; Q9NZ08; recombinant ERAP1, Leu-AMC fluorescence, 60 min;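 active = mean replicate inhibition of at least 30%, or all replicates individually reaching that 30% level; inactive = mean below 30% and not every replicate reaching it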
S100A4 MyoIIA: S100A4-myosin IIA interaction inhibition; P26447; S100A4/TAMRA-MyoIIA peptide fluorescence polarization; inhibition, % at 10.7 µM; 0.14% of 360,000 active;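 active = mean inhibition of at least 70% across replicates, with every replicate also reaching that level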
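incubation = readout 5 min after mixing, signal stable up to 60 min | system = S100A4 monomer protein | buffer or medium = HEPES pH 7.2 with CaCl2, KCl, NaCl, DTT, Triton | benchmarks = neutral control DMSO, positive control TFP | also added = fluorescent myosin IIA peptide, 5 nM | compound dosing = one concentration per compound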
Ecoli rRNA inh: inhibits bacterial ribosomal RNA function over humanized ribosomes; E. coli WT GFP vs humanized-ribosome RFP mutants, fluorescence, 24 h; active compounds read low; DMSO median 0, no signal -100; GFP signal change (wild-type ribosome), % (test concentration not listed); 1.6% of 350,000 active; AID 720706;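 active = significant combined selectivity score with lowered wild-type GFP, culture density cut under 30%, mutant RFP and density less affected; inactive = any of these conditions unmet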
SIRT5 block: blocks human SIRT5 desuccinylation of peptide. 1.1% of 330,000 active. Purified SirT5, succinyl-peptide AMC, trypsin-coupled fluorescence. inhibition, % at 15 µM. AID 652115; in the data active = inhibition above about 15%
AF4-AF9 inh: inhibitors of human MLL-AF4/AF9 interaction. inhibition, % at 10 µM. AlphaScreen, biotin-AF4 peptide binding to FLAG-AF9. 0.47% of 350,000 active. P42568;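 active = every replicate reaching a set inhibition limit, whatever the replicate mean, cut at about 25% in these data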
E-selectin induc: E-selectin induction on HUVECs; P16581; HUVEC E-selectin immunofluorescence imaging; normalized: neutral wells 0, TNF-alpha wells 100; activation, % at 7.58 µM; 0.37% of 260,000 active;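 active = mean E-selectin-positive cell signal at least 10% of the positive control, reached in at least 60% of replicates, without over 20% cell loss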
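Test system: HUVEC | Signal: Immunofluorescence imaging | Read-out: Percent E-selectin-positive cells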
AlphaScreen intf: AlphaScreen signal interference counter-screen hit; AID 720494; signal luminescence; AC50, µM (series often up to 12 µM); 45% of 530 active; shares compounds with AF4-AF9 inh; cut-off not given, nearly all actives have AC50 up to about 14 µM
Hits are given with their value; ! = not active in a repeat. A selection: hits, their analogues and other compounds. The true share with any hit is near 3.4%.

`CCC(=O)N[C@H]1C=C[C@@H](CC(=O)NCc2cc(F)cc(F)c2)O[C@@H]1CO` gave ERAP1 HTS inh inactive, S100A4 MyoIIA inactive, Ecoli rRNA inh inactive, SIRT5 block inactive, AF4-AF9 inh inactive and E-selectin induc inactive.
Screening Nc1ccccc1Nc1cc(-c2ccccc2)nn1-c1cccc(Cl)c1 returned ERAP1 HTS inh inactive, S100A4 MyoIIA inactive, Ecoli rRNA inh inactive, SIRT5 block inactive, AF4-AF9 inh 31 and AlphaScreen intf inactive.
Screening Cc1nc(S(=O)(=O)N[C@H]2CCN(Cc3ccc(OCCO)cc3)C2)cn1C returned ERAP1 HTS inh inactive, S100A4 MyoIIA inactive, SIRT5 block inactive and AF4-AF9 inh inactive.
For C[C@@H]1CN([C@H](C)CO)C(=O)c2ccccc2-c2ccccc2CO[C@H]1CN(C)C(=O)Nc1ccccc1C(F)(F)F the results were ERAP1 HTS inh inactive, S100A4 MyoIIA inactive, Ecoli rRNA inh inactive, AF4-AF9 inh inactive and E-selectin induc inactive.
`CCCC(=O)NC(c1ccc(OC)cc1)c1ccc2cccnc2c1O` (centres undefined) gave ERAP1 HTS inh inactive, S100A4 MyoIIA inactive, Ecoli rRNA inh inactive, SIRT5 block inactive, AF4-AF9 inh 28.8, E-selectin induc inactive and AlphaScreen intf 2.57µM.
Screening COc1ccc(CN(C)C[C@H]2OCCCC[C@@H](C)Oc3ccc(NC(=O)CCCN(C)C)cc3C(=O)N([C@@H](C)CO)C[C@@H]2C)cc1 returned ERAP1 HTS inh inactive, S100A4 MyoIIA inactive, Ecoli rRNA inh inactive, SIRT5 block inactive, AF4-AF9 inh inactive and E-selectin induc inactive.
Screening CC(N)=Nc1ccc([N+](=O)[O-])cc1 returned E-selectin induc inactive.
`COCC(=O)N(C)C[C@H]1Oc2cc(C#C[C@H](C)O)ccc2S(=O)(=O)N([C@H](C)CO)C[C@@H]1C` gave ERAP1 HTS inh inactive, S100A4 MyoIIA inactive, Ecoli rRNA inh inactive, SIRT5 block inactive, AF4-AF9 inh inactive and E-selectin induc inactive.
Screening CCOc1ccc(/C=N/Nc2cc(N3CCOCC3)ncn2)c(O)c1 returned ERAP1 HTS inh inactive, S100A4 MyoIIA inactive, Ecoli rRNA inh inactive, AF4-AF9 inh 32, E-selectin induc inactive and AlphaScreen intf 14µM.
`COc1cccc(-c2ccc([C@@H]3[C@@H](CO)N4C(=O)CN(C(=O)NC(C)C)C[C@H]34)cc2)c1` gave ERAP1 HTS inh inactive, S100A4 MyoIIA inactive, Ecoli rRNA inh inactive, SIRT5 block inactive, AF4-AF9 inh inactive and E-selectin induc inactive.
For COc1ccc(/C=N/Nc2nc(Nc3ccccc3)nc(N3CCCC3)n2)cc1 the results were ERAP1 HTS inh inactive, S100A4 MyoIIA inactive, Ecoli rRNA inh inactive, SIRT5 block inactive and AF4-AF9 inh inactive.
`O=C(CNCc1cccs1)Nc1ccc(N2CCCCCC2)cc1` gave ERAP1 HTS inh inactive, S100A4 MyoIIA inactive, Ecoli rRNA inh inactive, SIRT5 block inactive, AF4-AF9 inh 42, E-selectin induc inactive and AlphaScreen intf 13µM.
C[C@@H]1CN([C@@H](C)CO)C(=O)c2cccc(NC(=O)Nc3ccc4c(c3)OCO4)c2O[C@H]1CN(C)Cc1ccc(Cl)c(Cl)c1 was read as ERAP1 HTS inh inactive, S100A4 MyoIIA inactive, Ecoli rRNA inh inactive, SIRT5 block inactive, AF4-AF9 inh inactive and E-selectin induc inactive.
Screening CC(C)C1CC(CCNCc2ccc(N(C)C)cc2)(c2ccccc2)CCO1 (centres undefined) returned ERAP1 HTS inh inactive, S100A4 MyoIIA inactive, Ecoli rRNA inh inactive, SIRT5 block inactive, AF4-AF9 inh 39 and AlphaScreen intf 8.6µM.
COc1cccc(-c2ccc3c(c2)[C@H]2[C@H](CCN2C(=O)C2CCCCC2)[C@@H](CO)N3)c1 was read as ERAP1 HTS inh inactive, S100A4 MyoIIA inactive, Ecoli rRNA inh inactive, SIRT5 block inactive, AF4-AF9 inh 40.2, E-selectin induc inactive and AlphaScreen intf inactive.
`O=c1c2ccccc2nc(/C=C/c2cccnc2)n1Cc1ccccc1` gave ERAP1 HTS inh inactive, S100A4 MyoIIA inactive, Ecoli rRNA inh inactive, SIRT5 block inactive, AF4-AF9 inh 39.0 and AlphaScreen intf inactive.
Screening COc1ccc(N2CCN(c3cc(C)nc4ccc(OC)cc34)CC2)cc1 returned ERAP1 HTS inh inactive, S100A4 MyoIIA inactive, Ecoli rRNA inh inactive, SIRT5 block inactive, AF4-AF9 inh 33.7 and AlphaScreen intf inactive.
For NC(=NCCCCCCN=C(N)/N=C(\N)Nc1ccc(Cl)cc1)/N=C(\N)Nc1ccc(Cl)cc1 the results were ERAP1 HTS inh inactive, S100A4 MyoIIA inactive, SIRT5 block inactive, AF4-AF9 inh 53.4!, E-selectin induc inactive and AlphaScreen intf inactive.
CN(C)c1ccc(Nc2nc(N)c3ccccc3n2)cc1 was read as ERAP1 HTS inh inactive, S100A4 MyoIIA inactive, Ecoli rRNA inh inactive, SIRT5 block inactive, AF4-AF9 inh 60, E-selectin induc inactive and AlphaScreen intf 12µM.
`C[C@H](CO)N1C[C@H](C)[C@H](CN(C)Cc2ccncc2)OCCCC[C@H](C)Oc2ccc(NC(=O)Nc3cccc4ccccc34)cc2C1=O` gave ERAP1 HTS inh inactive, S100A4 MyoIIA inactive, Ecoli rRNA inh inactive, SIRT5 block inactive, AF4-AF9 inh inactive and E-selectin induc inactive.
Screening C#CCOCCOCCOCCNc1nc(N2CCOCC2)nc(N2CCN(C(=O)[C@H](CCCCN)n3cc(CCCC)nn3)CC2)n1 returned ERAP1 HTS inh inactive, S100A4 MyoIIA inactive, Ecoli rRNA inh inactive, SIRT5 block inactive, AF4-AF9 inh inactive and E-selectin induc inactive.
O=C(C[C@@H]1C[C@H]2c3cc(NC(=O)NC4CCCC4)ccc3O[C@H]2[C@@H](CO)O1)NCc1ccc2c(c1)OCO2 was read as ERAP1 HTS inh inactive, S100A4 MyoIIA inactive, Ecoli rRNA inh inactive, SIRT5 block inactive, AF4-AF9 inh inactive and E-selectin induc inactive.
`C[C@@H]1CCCCO[C@H](CN(C)S(=O)(=O)c2ccc(Cl)cc2)[C@@H](C)CN([C@H](C)CO)C(=O)c2cc(NS(=O)(=O)c3cn(C)cn3)ccc2O1` gave ERAP1 HTS inh inactive, S100A4 MyoIIA inactive, Ecoli rRNA inh inactive, SIRT5 block inactive, AF4-AF9 inh inactive and E-selectin induc inactive.
Screening CCCOc1ccccc1OCC(=O)Nc1ccc(S(=O)(=O)N2CCCC2)cc1 returned ERAP1 HTS inh inactive, S100A4 MyoIIA inactive, Ecoli rRNA inh inactive, SIRT5 block inactive, AF4-AF9 inh inactive and E-selectin induc inactive.
For C[C@H](CO)N1C[C@H](C)[C@H](CN(C)C(=O)NC2CCCCC2)Oc2ccc(NC(=O)NC3CCCCC3)cc2CC1=O the results were ERAP1 HTS inh inactive, S100A4 MyoIIA inactive, Ecoli rRNA inh inactive, SIRT5 block inactive, AF4-AF9 inh inactive and E-selectin induc inactive.
Screening CN(C)c1ccc(N=C/C=C2/N(C)c3ccccc3C2(C)C)cc1 returned ERAP1 HTS inh inactive, S100A4 MyoIIA inactive, Ecoli rRNA inh inactive, SIRT5 block inactive, AF4-AF9 inh 47.5, E-selectin induc inactive and AlphaScreen intf 11µM.
